# STEP inh = STEP (human) phosphatase inhibition; 0.25% of 360,000 active; recombinant STEP, OMFP fluorogenic substrate, fluorescence; inhibition, % at 20 µM; P54829;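 active = inhibition at 20 µM, scaled per plate between control wells, above about 37%, limit read from the data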;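 note: 0% = DMSO with enzyme and substrate and 100% = substrate only without enzyme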
#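 Material: STEP (striatal-enriched tyrosine phosphatase) enzyme, cell-free; Compound dosing: 20 µM single dose in 1% DMSO; Technique: fluorescence read at 480 nm ex / 540 nm em; Times: reaction 20 min, ambient temperature; Medium: 50 mM Bis-Tris pH 6.0 with 2.5 mM DTT and 0.005% Tween 20; Also added: OMFP at 25 µM.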
# Scp1 inh = Scp-1 (human) phosphatase inhibition; Recombinant Scp1, phosphopeptide, malachite green phosphate absorbance; inhibition, % at 20 µM; 0.88% of 340,000 active;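 active = inhibition above about 50% at 20 µM, limit read from the data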;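 note: plate controls were DMSO wells with enzyme for no effect and wells lacking enzyme for full effect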
#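 System: SCP-1 catalytic domain; Reagent: Phospho 17-mer peptide substrate; Doses: one concentration, 20 µM, with 1.0% DMSO; Incubation: 45 min room-temperature reaction, 5 min colour, 30 min stabiliser; Signal: Phosphate-binding colour reagent, absorbance read at 630 nm.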
# LMPTP block = LMPTP (human) inhibition; AID 651560; P24666; recombinant LMPTP-A, OMFP fluorogenic substrate, fluorescence intensity; inhibition, % at 20 µM; 0.22% of 360,000 active;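 active = compounds that cut the enzyme signal by at least half of the control window in the single-dose screen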;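 note: plate controls were DMSO wells with enzyme plus substrate for no effect and substrate without enzyme for full effect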
#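 Material: LMPTP-A; amount: 0.625 nM enzyme; doses: single 20 µM dose; times: reaction 50 min, room temperature, dark; technique: fluorescence intensity of OMFP turnover product; benchmarks: no-enzyme and uninhibited controls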
# SUMO1 PPI mod = modulators of human SUMO1-mediated protein-protein interactions; inhibition, % at 20 µM; 0.33% of 360,000 active; SUMO1 binding to a labelled peptide, TR-FRET, 1 h; P63165; in the data active = inhibition above about 37%
# DNMT1 block = DNMT1 (human) enzyme inhibition. 0.83% of 360,000 active. DNMT1 molecular beacon, Hinp1I cleavage, fluorescence. AID 588458. inhibition (reported as % activation of signal), % at 10 µM; in the data active = inhibition above about 50%
# NadD inh = NadD (S. aureus) enzyme inhibition | inhibition, % at 20 µM | 0.78% of 360,000 active | purified NadD enzyme, colorimetric absorbance read-out; in the data active = inhibition above about 26%
# Scp1 confirm = confirmation of human Scp-1 phosphatase inhibitors. AID 540281. 61% of 2,500 active. inhibition, % at 20 µM. recombinant SCP-1 catalytic domain, phosphate release, malachite green absorbance. shares compounds with Scp1 inh;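 note: plate controls were DMSO with enzyme for no effect and buffer wells lacking enzyme for full effect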
# Scp-1 MG ctr = colorimetric interference in Scp-1 counter-screen | shares compounds with Scp1 inh | Colorimetric interference counterscreen, malachite green absorbance 630 nm | apparent inhibition (interference), % at 20 µM | 2,500 tested, under 10 active | AID 540313;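 note: compounds added after enzyme reaction finished so only phosphate colour detection is probed; plate controls were DMSO wells with completed Scp-1 reaction for no effect and substrate wells lacking enzyme for full effect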
# Scp-1 Tm shift = validation of human Scp-1 inhibitors by thermal shift binding; shares compounds with Scp1 inh; Recombinant SCP1, Sypro Orange thermal shift Tm; thermal shift relative to vanadate control, % at 40 µM; 25% of 1,500 active; AID 540329;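 active = substances whose mean melting-temperature shift, as a percentage of the reference inhibitor's shift, reaches about 5.3%, limit read from the data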;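 note: 0% = Tm of DMSO wells and 100% = Tm with sodium orthovanadate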
# Active calls of the source: *; x = not tested or not shown. Only some compounds are listed: those with a hit (about 2.4% of all), similar ones and a draw of the others.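 Rule for the calls, unless noted: active = inhibition of at least 30% at 20 µM; inactive = the rest.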
SMILES,STEP inh,Scp1 inh,LMPTP block,SUMO1 PPI mod,DNMT1 block,NadD inh,Scp1 confirm,Scp-1 MG ctr,Scp-1 Tm shift
O=C(N/N=C/c1ccccc1)c1c(O)c2ccccc2[nH]c1=O,0,-10,-1,-2,1,8,x,x,x
CCCCCC(=O)Nc1cccc(C2=NOC3(C2)C[C@@H](C(N)=O)N(C(=O)c2ccc(Cl)cc2)C3)c1 (some centres undefined),-1,66*,0,0,1,1,-14,-16,x
COc1ccc(C(=O)OCC[N+]2(C)CCOCC2)cc1,0,57*,0,-1,0,18,10,-4,x
C/C(=N\NC(N)=S)c1ccccc1,5,-7,1,1,-1,1,x,x,x
COc1ccc(OCC(=O)NNc2nc3ccccc3s2)cc1,-2,-11,0,2,-6,-3,x,x,x
C#Cc1ccc([C@H]2C=C(C(=O)O)O[C@@H](OCc3ccc(CO)cc3)C2)cc1,5,50*,0,-6,24,-5,48*,-16,-2
Cc1nnc(NC(=O)CCSCCC(=O)Nc2nnc(C)s2)s1,0,82*,1,28,32,13,74*,-8,2
Cc1ccc(NC(=O)CCCCCC2NC(=O)NC2C)cc1 (centres undefined),1,-3,0,2,0,0,11,4,x
Cc1ccc(NC(=O)c2ccc(-c3nn(C)c(=O)c4ccccc34)cc2)cc1,4,-9,2,1,-9,1,x,x,x
CCOCCCNC(=O)Cn1cc2c(n1)CCCC2,-1,75*,0,-3,-2,5,-4,-5,x
O=C(CSc1nc2ccccc2c(=O)n1-c1ccccc1)NCC1CCCO1 (centres undefined),-2,92*,-2,1,1,13,-4,-12,x
CCc1noc(C)c1C(=O)Nc1cc(C(F)(F)F)ccc1-n1cncn1,2,65*,-2,-1,0,1,-7,-8,x
CCCC(=O)Nc1c(-c2ccccc2)c(=O)c(C)nn1-c1ccc(Cl)cc1,-2,-3,-2,2,1,1,x,x,x
O=C1CCCN1CCCNS(=O)(=O)c1ccc(F)cc1F,0,-8,-2,-5,2,2,-5,-6,x
Brc1ccc(-c2nn3c(-c4ccccn4)nnc3s2)o1,6,72*,0,-2,8,6,50*,-11,2
O=C(N/N=C/c1sc(=O)n(Cc2ccc(Br)cc2)c1Cl)c1ccco1,96*,103*,69*,45*,31,14,84*,-9,5.3*
C=CCOc1ccc(/C=C\c2nc(O)c([N+](=O)[O-])c(=O)[nH]2)cc1OC,2,62*,-1,7,9,1,59*,-2,-8
COc1ccccc1C(=O)Nc1c2c(nn1-c1cccc(C)c1C)CS(=O)(=O)C2,22,73*,-1,18,4,-6,46*,-14,-12
COc1cccc(CNC(=O)CN(C)S(=O)(=O)c2ccc3c(c2)n(C)c(=O)c(=O)n3C)c1,2,-7,-1,5,2,-4,-1,0,x
Cc1cc(CC(=O)O)c2oc(-c3ccoc3)cc(=O)c2c1,x,75*,x,x,x,x,46*,-15,5
N#Cc1c(SCC(=O)Nc2cccc(C(F)(F)F)c2)sc2c(O)cc(=O)[nH]c12,5,54*,13,13,7,13,34*,-13,8.1*
O=[N+]([O-])c1ccc(/C=N/Nc2ncc(-c3ccccc3)cn2)cc1,22,68*,23,-6,30,0,28,-8,x
CCc1cccc(NC(=O)CCCN2C(=O)NC(C)(C)C2=O)c1,-4,-10,-2,-1,6,0,x,x,x
Cc1ccc(C(=O)Oc2cccc(NC(=O)c3ccco3)c2)cc1S(=O)(=O)N1CCC(C)CC1,0,54*,3,0,-6,10,-10,-14,x
O=C(CN1C(=O)C2CCCCC2C1=O)Nc1ccccc1N1CCCC1 (centres undefined),1,62*,1,-1,0,-2,-15,-12,x
SMILES,STEP inh,Scp1 inh,LMPTP block,SUMO1 PPI mod,DNMT1 block,NadD inh,Scp1 confirm,Scp-1 MG ctr,Scp-1 Tm shift
CCN(CC)CCNC(=O)c1ccc(NC(=O)C2CCN(c3ncnc4sc(C)c(C)c34)CC2)cc1,-1,112*,1,-7,-3,1,-14,-8,x
CO[C@@]1(NC(=O)Cc2cccs2)C(=O)N2C(C(=O)O)=C(COC(N)=O)CS[C@@H]21,5,52*,-1,8,6,2,41*,-10,2
O=C1NC(=S)S/C1=C/c1ccc(N2CCOCC2)o1,-7,16,5,-15,-4,3,x,x,x
COC(=O)c1ccc(-n2c(C)cc(-c3csc(NC(=O)c4ccc(S(=O)(=O)N(C)C)cc4)n3)c2C)cc1,-1,-24,0,7,-29,11,x,x,x
COC(=O)c1sccc1N/N=C/c1ccc(OC)c(OC)c1OC,-3,0,2,-5,1,-6,x,x,x
Cc1ccccc1S(=O)Cc1ccc(C(=O)N2CCN(C3CCCCC3)CC2)o1 (centres undefined),-2,x,-2,-6,4,-6,x,x,x
CCOC(=O)C(=CNc1ccc(C)cc1C)C(=O)OCC,0,-6,0,3,-2,-4,x,x,x
Cc1nn2c(N3CCN(c4ccccn4)CC3)cc(C(C)C)nc2c1-c1ccccc1,0,-5,5,2,-4,4,x,x,x
O=CNCc1nc2ccccc2n1CCCc1ccccc1,-2,-8,-2,1,-1,-6,x,x,x
Cc1ccsc1/C=N/NC(=O)c1c[nH]c2ccccc12,0,69*,1,-8,-1,-1,-14,-15,x
Cc1ccc(OCC(=O)N/N=C/C=C/c2ccco2)cc1,-1,73*,3,0,26,16,59*,-10,7.5*

# Screening data deposited in PubChem BioAssay by Sanford-Burnham Center for Chemical Genomics.
